According to PMC7551138 (Alzheimer's & Dementia : Translational Research & Clinical …, 2020):

Legend:
Assay type in all cases: in vivo, human
[1] = system: healthy elderly subjects; test: Monitoring of treatment‐emergent adverse events
Outline: (§1)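 Randomised, double-blind, placebo-controlled trial in healthy subjects aged ≥65 (n=48; 12 active:4 placebo per cohort, placebos pooled). Intranasal test compound 5.5, 11 or 22 mg or 0.9% NaCl b.i.d. for 7 days, 6 h between doses. The 11 mg active subjects later got one open-label oral 16 mg dose of the parent drug. Safety was tracked by TEAEs, nasal examination, vital signs, ECG and safety bloods.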

[2] = system: healthy elderly subjects; test: Vital signs; details: for Diastolic BP supine / Pulse Rate supine / Systolic BP supine: vs placebo, mean (confidence interval)
Outline: as §1

[3] = Plasma pharmacokinetics, non‐compartmental analysis
[4] = CSF and plasma concentrations, Gln‐1062 11 mg vs 16 mg oral galantamine
[5] = system: healthy elderly subjects; test: NeuroCart adaptive tracking test; details: vs placebo, mean (confidence interval)
Outline: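 Joystick task keeping a dot inside a moving circle. Circle speed rises while the dot stays inside and falls when it escapes. The score is % time tracked over 3.5 min, including a 0.5 min run-in. Testing was repeated over time, with extra sessions in the 22 mg cohort. Analysis was mixed-model ANOVA (treatment, time, treatment×time fixed; subject random; baseline covariate), reporting LSM difference versus placebo with CI.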

[6] = system: healthy elderly subjects; test: NeuroCart eye movements; details: vs placebo, mean (confidence interval)
Outline: (§2)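 NeuroCart tests were repeated over time during the 7-day b.i.d. intranasal dosing: eye movements, N-back with 3 working-memory-load conditions, pharmaco-EEG, and 100-mm VAS (Bond and Lader mood/alertness/calmness; nausea). In the 22 mg cohort, EEG at 30 min and 3 h post-dose was dropped. Analysis was mixed-model ANOVA (treatment, time, treatment×time fixed; subject random; baseline covariate), giving LSM difference versus placebo with CI.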

[7] = system: healthy elderly subjects; test: Visual analogue scales; details: vs placebo, mean (confidence interval)
Outline: as §2

[8] = 5.5 mg b.i.d. intranasal, within 24 hours after first administration, dosing day 1
[9] = 22 mg b.i.d. intranasal, within 24 hours after first administration, dosing day 1
[10] = 5.5 mg b.i.d. intranasal 7 days

COc1ccc2c3c1O[C@H]1C[C@@H](OC(=O)c4ccccc4)C=C[C@@]31CCN(C)C2 [Gln‐1062]
TEAEs within 24 hours: All gastrointestinal disorders [1, 8]: 1 (8.3) number of subjects (percentage
TEAEs within 24 hours: Any events [1, 8]: 7 (58.3) number of subjects (percentage
TEAEs within 24 hours: Nausea [1, 8]: 1 (8.3) number of subjects (percentage
TEAEs within 24 hours: Vomiting [1, 8]: 1 (8.3) number of subjects (percentage
TEAEs within 24 hours: Any events ([1]; 11 mg b.i.d. intranasal, within 24 hours after first administration, dosing day 1): 12 (100.0) number of subjects (percentage
TEAEs within 24 hours: All gastrointestinal disorders [1, 9]: 6 (50.0) number of subjects (percentage
TEAEs within 24 hours: Any events [1, 9]: 12 (100.0) number of subjects (percentage
TEAEs within 24 hours: Diarrhea [1, 9]: 2 (16.7) number of subjects (percentage
TEAEs within 24 hours: Nausea [1, 9]: 5 (41.7) number of subjects (percentage
TEAEs within 24 hours: Vomiting [1, 9]: 3 (25.0) number of subjects (percentage
intensity of TEAEs ([1]; 5.5 to 22 mg b.i.d., 7 days): mild or moderate
serious adverse events ([1]; 5.5 to 22 mg b.i.d., 7 days): no serious adverse events
safety and tolerability ([1]; up to 22 mg b.i.d. intranasal for 7 days): safe and well tolerated
Diastolic BP supine [2, 10]: 2.5 (−0.6, 5.6) P = 0.1105 mmHg
Pulse Rate supine [2, 10]: −2.5 (−6.4, 1.4) P = 0.2044 bpm
Systolic BP supine [2, 10]: 5.0 (−0.3, 10.4) P = 0.0644 mmHg
Diastolic BP supine ([2]; 11 mg b.i.d. intranasal 7 days): 0.9 (−2.2, 4.1) P = 0.5566 mmHg
Pulse Rate supine ([2]; 11 mg b.i.d. intranasal 7 days): −1.0 (−4.9, 2.9) P = 0.6030 bpm
Systolic BP supine ([2]; 11 mg b.i.d. intranasal 7 days): 1.2 (−4.1, 6.5) P = 0.6528 mmHg
Diastolic BP supine ([2]; 22 mg b.i.d. intranasal 7 days): 1.2 (−1.9, 4.3) P = 0.4437 mmHg
Pulse Rate supine ([2]; 22 mg b.i.d. intranasal 7 days): 0.5 (−3.5, 4.4) P = 0.8169 bpm
Systolic BP supine ([2]; 22 mg b.i.d. intranasal 7 days): 1.8 (−3.6, 7.2) P = 0.5098 mmHg
effect on the pulse rate ([2]; all dose levels): No statistically significant effect
increase in mean diastolic blood pressure ([2]; first dosing day, 11 mg): 5.1 mm Hg
changes in blood and urinary laboratory values and ECG safety parameters ([2]; multiple doses): did not result in clinically significant changes
increase in systolic blood pressure ([2]; seventh day, 5.5 mg): 7.6 mm Hg
t1/2 of Gln‐1062 in plasma, mean (± SD) ([3]; 5.5 mg intranasal): 1.16 (±0.37) hour
t1/2 of Gln‐1062 in plasma, mean (± SD) ([3]; 22 mg intranasal): 2.09 (± 0.58) hour
median Tmax of Gln‐1062 in plasma ([3]; intranasal 5.5, 11 or 22 mg b.i.d., range 0.5 to 1.0 hour): 30 min
Gln‐1062 concentrations in CSF ([4]; 11 mg Gln‐1062 intranasal): below the limit of quantification
Dose‐corrected plasma and CSF concentrations of galantamine cleaved from Gln‐1062, compared with oral galantamine ([4]; 11 mg Gln‐1062 intranasal vs 16 mg oral galantamine): lower
Adaptive tracking [5, 10]: 0.520 (−0.779, 1.818) P = 0.4240 %‐point
Adaptive tracking ([5]; 11 mg b.i.d. intranasal 7 days): 0.318 (−0.992, 1.627) P = 0.6266 %‐point
Saccadic Inaccuracy [6, 10]: 0.59 (−0.46, 1.64) P = 0.2627%
Saccadic Peak Velocity [6, 10]: −0.06 (−21.97, 21.85) P = 0.9958 deg/s
Saccadic Reaction Time [6, 10]: −0.0112 (−0.0224,−0.0001) P = 0.0481 sec
Smooth Pursuit [6, 10]: −1.28 (−5.10, 2.53) P = 0.5011%
Saccadic Inaccuracy ([6]; 11 mg b.i.d. intranasal 7 days): 0.20 (−0.89, 1.30) P = 0.7099%
Saccadic Peak Velocity ([6]; 11 mg b.i.d. intranasal 7 days): 5.03 (−17.82, 27.87) P = 0.6588 deg/s
Saccadic Reaction Time ([6]; 11 mg b.i.d. intranasal 7 days): −0.0018 (−0.0134, 0.0098) P = 0.7546 sec
Smooth Pursuit ([6]; 11 mg b.i.d. intranasal 7 days): −0.10 (−4.04, 3.84) P = 0.9597%
Saccadic Inaccuracy ([6]; 22 mg b.i.d. intranasal 7 days): 0.51 (−0.56, 1.58) P = 0.3393%
Saccadic Peak Velocity ([6]; 22 mg b.i.d. intranasal 7 days): 8.63 (−13.65, 30.91) P = 0.4379 deg/s
Saccadic Reaction Time ([6]; 22 mg b.i.d. intranasal 7 days): −0.0013 (−0.0126, 0.0101) P = 0.8228 sec
Smooth Pursuit ([6]; 22 mg b.i.d. intranasal 7 days): 2.00 (−1.88, 5.88) P = 0.3039%
VAS Alertness [7, 10]: −1.09 (−3.74, 1.57) P = 0.4134 mm
VAS Calmness [7, 10]: 0.44 (−2.59, 3.48) P = 0.7694 mm
VAS Mood [7, 10]: −0.92 (−3.98, 2.13) P = 0.5462 mm
VAS Alertness ([7]; 11 mg b.i.d. intranasal 7 days): 0.63 (−2.15, 3.41) P = 0.6514 mm
VAS Calmness ([7]; 11 mg b.i.d. intranasal 7 days): 0.27 (−2.86, 3.40) P = 0.8615 mm
VAS Mood ([7]; 11 mg b.i.d. intranasal 7 days): −0.49 (−3.59, 2.62) P = 0.7530 mm
VAS Alertness ([7]; 22 mg b.i.d. intranasal 7 days): −0.21 (−2.86, 2.44) p = 0.8735 mm
VAS Calmness ([7]; 22 mg b.i.d. intranasal 7 days): 0.44 (−2.61, 3.49) P = 0.7734 mm
